Laboratory results as given in ChEMBL document CHEMBL4052621, “Identification of new anti-inflammatory agents based on nitrosporeusine natural products of marine origin” (Eur J Med Chem, 2017).
Active and inactive are the calls of the source. The rule behind the calls is not given here.

Experiments:
RAW264.7 [1] = experiment: Cytotoxicity against mouse RAW264.7 cells assessed as decrease in cell viability after 24 hrs by MTT assay; format: cell-based; settings: RAW264.7, 24 h
How it was run: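 RAW264.7 macrophage viability after compound exposure was measured by MTT assay. IC50 (µM) was calculated and reported with a 95% confidence interval.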

RAW264.7 [2] = experiment: Antiinflammatory activity in mouse RAW264.7 cells assessed as inhibition of LPS-induced NO production after 24 hrs by Griess assay; format: functional, cell-based; settings: for IC50: RAW264.7, 24 h
How it was run: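 LPS-stimulated RAW264.7 cells were co-treated with compound. Nitrite, a stable NO metabolite, was measured in culture medium with Griess reagent. IC50 (µM) was reported with a 95% confidence interval.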

RAW264.7 [3] = experiment: Selectivity index, ratio IC50 for cytotoxicity against mouse RAW264.7 cells to IC50 for antiinflammatory activity in mouse RAW264.7 cells; format: functional
How it was run: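 Ratio A/B in RAW 264.7 cells. A is the cytotoxicity IC50 from the MTT assay. B is the IC50 for inhibiting NO production in LPS-stimulated cells, with nitrite in the culture medium measured by Griess reagent. Both IC50s are reported with 95% confidence intervals.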

RAW264.7 [4] = experiment: Antiinflammatory activity in mouse RAW264.7 cells assessed as inhibition of LPS-induced TNF-alpha production at 50 uM after 24 hrs by phycoerythrin staining based flow cytometry; format: functional, cell-based
How it was run: (§1)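 Cytokine bead array on protein extracts of RAW 264.7 cells treated with LPS plus compound at 50 µM. Read-outs were IL-12, IL-6, TNF-α, MCP-1 and IFN-γ, referenced to LPS-treated cells. Mean ± SD, n = 3 independent experiments.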

RAW264.7 [5] = experiment: Antiinflammatory activity in mouse RAW264.7 cells assessed as inhibition of LPS-induced iNOS production at 50 uM after 24 hrs by Western blot analysis; format: functional, cell-based
How it was run: (§2)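 Protein was isolated from control, LPS, and LPS + compound (50 µM) RAW 264.7 cultures and immunoblotted. iNOS, COX-2 and phospho-NF-κB were quantified densitometrically against β-actin. Mean ± SD of 3 independent experiments, compared with LPS treatment.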

Mus musculus [6] = species: Mus musculus; experiment: Inhibition of LPS-induced NFkappaB phosphorylation in mouse RAW264.7 cells at 50 uM after 24 hrs by Western blot analysis; format: cell-based; how it was run: as §2
Mus musculus [7] = experiment: Antiinflammatory activity in BALB/c mouse assessed as inhibition of LPS-induced IL-12 production at 10 mg/kg, ip pretreated for 3 days as single dose followed by LPS administration after 24 hrs by phycoerythrin staining based flow cytometry; format: functional, organism-based
RAW264.7 [8] = experiment: Antiinflammatory activity in mouse RAW264.7 cells assessed as inhibition of LPS-induced ROS production after 24 hrs by CM-H2DCFDA dye based fluorescence assay; format: functional, cell-based
How it was run: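 Intracellular ROS was measured in LPS-treated RAW 264.7 cells exposed to compounds at several doses. The read-out was mean fluorescence intensity, compared with LPS-treated cells. Data are mean ± SD of three independent experiments.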

Mus musculus [9] = experiment: Antiinflammatory activity in BALB/c mouse assessed as inhibition of LPS-induced […] production at 10 mg/kg, ip pretreated for 3 days as single dose followed by LPS administration after 24 hrs by phycoerythrin staining based flow cytometry; format: functional, organism-based
Mus musculus [10] = experiment: Antiinflammatory activity in BALB/c mouse assessed as inhibition of LPS-induced MCP-1 production at 10 mg/kg, ip pretreated for 3 days as single dose followed by LPS administration after 24 hrs by phycoerythrin staining based flow cytometry; format: functional, organism-based
RAW264.7 [11] = experiment: Antiinflammatory activity in mouse RAW264.7 cells assessed as inhibition of LPS-induced COX-2 production at 50 uM after 24 hrs by Western blot analysis; format: functional, cell-based; how it was run: as §2
RAW264.7 [12] = experiment: Antiinflammatory activity in mouse RAW264.7 cells assessed as inhibition of LPS-induced MCP-1 production at 50 uM after 24 hrs by phycoerythrin staining based flow cytometry; format: functional, cell-based; how it was run: as §1
Mus musculus [13] = experiment: Antiinflammatory activity in BALB/c mouse assessed as inhibition of LPS-induced TNF-alpha production at 10 mg/kg, ip pretreated for 3 days as single dose followed by LPS administration after 24 hrs by phycoerythrin staining based flow cytometry; format: functional, organism-based
Mus musculus [14] = experiment: Antiinflammatory activity in BALB/c mouse assessed as inhibition of LPS-induced IL-6 production at 10 mg/kg, ip pretreated for 3 days as single dose followed by LPS administration after 24 hrs by phycoerythrin staining based flow cytometry; format: functional, organism-based
RAW264.7 [15] = experiment: Antiinflammatory activity in mouse RAW264.7 cells assessed as inhibition of LPS-induced […] production at 50 uM after 24 hrs by phycoerythrin staining based flow cytometry; format: functional, cell-based; how it was run: as §1
RAW264.7 [16] = experiment: Antiinflammatory activity in mouse RAW264.7 cells assessed as inhibition of LPS-induced IL-6 production at 50 uM after 24 hrs by phycoerythrin staining based flow cytometry; format: functional, cell-based; how it was run: as §1
RAW264.7 [17] = experiment: Antiinflammatory activity in mouse RAW264.7 cells assessed as inhibition of LPS-induced IL-12 production at 50 uM after 24 hrs by phycoerythrin staining based flow cytometry; format: functional, cell-based; how it was run: as §1

Compound | IC50 (RAW264.7 [1]) | IC50 (RAW264.7 [2]) | Ratio IC50 (RAW264.7 [3]) | also measured
O=C(Cc1ccccc1)S[C@@]12CC[C@H](O)[C@@H]1C(=O)NC2=O (relative stereo) | 834 µM | 132 µM | 6.322 | 
CC(=O)O[C@H]1CC[C@]2(SC(=O)c3ccc(F)cc3)C(=O)NC(=O)[C@H]12 |  |  |  | inhibition (RAW264.7 [2]): Active
O=C(Cc1ccccc1)SC1CC[C@]2(SC(=O)Cc3ccccc3)C(=O)NC(=O)[C@H]12 (stereo not given in full) | 711 µM | 57.5 µM | 12.36 | 
O=C1NC(=O)C2=C1CCC2SC(=O)c1cccs1 (stereo not given) | 26.7 µM | 65 µM | 0.4108 | 
O=C(S[C@@]12CC[C@H](O)[C@@H]1C(=O)NC2=O)c1ccccc1Cl (relative stereo) | 668 µM |  | 5.245 | 
O=C(S[C@]12CCC[C@H]1C(=O)NC2=O)c1ccccc1Cl (relative stereo) | 834 µM | 59.8 µM | 13.95 | 
CC(=O)S[C@]12CCC[C@H]1C(=O)NC2=O (relative stereo) | 674 µM | 59.2 µM | 11.39 | 
O=C1NC(=O)C2=C1CC[C@H]2O | 319 µM | 121 µM | 2.631 | 
CC(=O)S[C@@]12CC[C@H](O)[C@@H]1C(=O)NC2=O (relative stereo) | 558 µM | 148 µM | 3.7762 | 
O=C(S[C@@]12CC[C@H](O)[C@@H]1C(=O)NC2=O)c1ccccc1 (relative stereo) | 479 µM | 72.4 µM | 6.622 | 
O=C(S[C@]12CC[C@H](O)[C@H]1C(=O)NC2=O)c1cccs1 (relative stereo) | 10900 µM | 36.6 µM | 297.0519 | inhibition (RAW264.7 [4]): Active; inhibition (RAW264.7 [5]): Active; inhibition (Mus musculus [6]): Active; inhibition (Mus musculus [7]): Active; inhibition (RAW264.7 [8]): Dose-dependent effect; inhibition (Mus musculus [9]): Active; inhibition (Mus musculus [10]): Active; inhibition (RAW264.7 [11]): Active; inhibition (RAW264.7 [12]): Active; inhibition (Mus musculus [13]): Active; inhibition (Mus musculus [14]): Active; inhibition (RAW264.7 [15]): Active; inhibition (RAW264.7 [16]): Active; inhibition (RAW264.7 [17]): Active
O=C(SC1CC[C@]2(SC(=O)c3ccc(F)cc3)C(=O)NC(=O)[C@H]12)c1ccc(F)cc1 (stereo not given in full) | 211 µM | 98.3 µM | 2.142 | 
O=C(S[C@]12CC[C@H](O)[C@H]1C(=O)NC2=O)c1ccc(F)cc1 (relative stereo) | 474 µM | 318 µM | 1.49 | 
CC(=O)SC12CCC=C1C(=O)NC2=O (stereo not given) | 184 µM | 20.5 µM | 9 | 
CC(=O)O[C@@H]1CC[C@@]2(SC(=O)c3ccc(F)cc3)C(=O)NC(=O)[C@@H]12 |  |  |  | inhibition (RAW264.7 [2]): Active
CC(=O)OC1CC[C@]2(SC(=O)c3ccccc3Cl)C(=O)NC(=O)[C@H]12 (stereo not given in full) | 9080 µM | 101 µM | 89.51 | 

Compound | IC50 (RAW264.7 [1]) | IC50 (RAW264.7 [2]) | Ratio IC50 (RAW264.7 [3]) | also measured
O=C(S[C@]12CC[C@H](O)[C@H]1C(=O)NC2=O)c1ccccc1Cl (relative stereo) | 717 µM | 178 µM | 4.022 | 
CC(=O)OC1CC[C@]2(SC(=O)Cc3ccccc3)C(=O)NC(=O)[C@H]12 (stereo not given in full) | 1610 µM | 68.2 µM | 23.57 | 
CC(=O)OC1CC[C@]2(SC(=O)c3ccccc3)C(=O)NC(=O)[C@H]12 (stereo not given in full) | 1910 µM | 64.3 µM | 29.74 | 
O=C(Cc1ccccc1)S[C@]12CC[C@H](O)[C@H]1C(=O)NC2=O (relative stereo) | 774 µM | 143 µM | 5.418 | 
O=C(S[C@@]12CC[C@@H](O)[C@@H]1C(=O)NC2=O)c1ccc(O)cc1 | 2910 µM | 127 µM | 22.99 | 
O=C(Cc1ccccc1)S[C@]12CCC[C@H]1C(=O)NC2=O (relative stereo) | 426 µM | 56.9 µM | 7.48 | 
O=C(S[C@]12CC[C@@H](O)[C@H]1C(=O)NC2=O)c1ccc(O)cc1 | 616 µM | 42 µM | 14.67 | 
O=C(SC12CCC(O)C1C(=O)NC2=O)c1ccc(O)cc1 (racemic) | 434 µM | 225 µM | 1.925 | 
CC(=O)O[C@H]1CCC2=C1C(=O)NC2=O | 128 µM | 867 µM | 0.1477 | 
O=C(S[C@]12CCC[C@H]1C(=O)NC2=O)c1ccc(F)cc1 (relative stereo) | 384 µM | 390 µM | 0.9841 | 
CC(=O)O[C@@H]1CC[C@]2(SC(=O)c3ccc(F)cc3)C(=O)NC(=O)[C@H]12 |  |  |  | inhibition (RAW264.7 [2]): Active
O=C(S[C@]12CC[C@H](O)[C@H]1C(=O)NC2=O)c1ccccc1 (relative stereo) | 17100 µM | 65.2 µM | 261.7025 | 
O=C(Cc1ccccc1)SC12CCC=C1C(=O)NC2=O (stereo not given) | 93.1 µM | 30.6 µM | 3.042 | 
O=C1NC(=O)C2=C1CC[C@@H]2O | 217 µM | 95.9 µM | 2.26 | 
CC(=O)S[C@]12CC[C@H](O)[C@H]1C(=O)NC2=O (relative stereo) | 857 µM | 833 µM | 1.029 | 
